One data set concerns Leishmania mexicana. The data set is described as follows: Antimicrobial activity against promastigotes form of Leishmania mexicana MHOM/MX/ISETGS after 72 hrs. The format is functional, organism-based. The method in brief:
(§1)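 Parasites grown at 26 °C in Schneider's drosophila medium with 10% FBS and penicillin. 10,000 L. mexicana promastigotes or 20,000 T. cruzi epimastigotes per well, at 10, 5, 2.5 and 1.25 µg/mL. Untreated parasite cultures included. 72 h at 26 °C, then parasites counted directly in a Neubauer chamber. IC50 by probit analysis.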

The next data set relates to Trypanosoma cruzi. Nature of the data set: Antimicrobial activity against epimastigotes form of Trypanosoma cruzi MHOM/MX/1994/Ninoa after 72 hrs. In kind it is functional, organism-based. The method, boiled down: as §1
The next data set deals with Entamoeba histolytica. Nature of the data set: Antimicrobial activity against Entamoeba histolytica HM-1:IMSS after 48 hrs. In kind it is functional, organism-based. The method, boiled down: (§2)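 Trophozoites (4 × 10⁴) exposed 48 h at 37 °C to increasing compound concentrations; DMSO-medium negative control. Then washed and subcultured 48 h in fresh drug-free medium before counting. IC50 by probit analysis; triplicate, repeated at least twice. Giardia grown in modified TYI-S-33 with 10% calf serum and bovine bile. Trichomonas and Entamoeba grown in TYI-S-33 with 10% bovine serum.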

In data set [1] the test system is Mycobacterium tuberculosis. Nature of the data set: Antimicrobial activity against Mycobacterium tuberculosis H37Rv ATTC 27294 by microplate alamar blue assay. The format is functional, organism-based. The method, boiled down: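 Inoculum from a log-phase culture adjusted to McFarland 1, then diluted 1:50 in Middlebrook 7H9 broth to 6 × 10⁶ CFU/mL and prepared just before inoculation. Compounds tested from […]. Ethambutol served as positive internal standard. MIC read by Alamar Blue. Done in triplicate.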
A general note: Alamar Blue is a resazurin reagent that responds to reducing activity.

For the next data set, the system named is Trichomonas vaginalis. Nature of the data set: Antimicrobial activity against Trichomonas vaginalis GT3 after 48 hrs. The format is functional, organism-based. Conditions: GT3, 48 h. The method in brief:
as §2

The next data set has as its system Giardia intestinalis. Nature of the data set: Antimicrobial activity against Giardia intestinalis IMSS:0696:1 after 48 hrs. In kind it is functional, organism-based. Conditions: Giardia duodenalis, IMSS:0696:1, 48 h. The method in brief:
as §2

Data set [2] in a line: Selectivity index, ratio of CC50 for african green monkey Vero cells to IC50 for Giardia intestinalis IMSS:0696:1. In kind it is functional. The method, boiled down: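 SI computed as CC50 in VERO cells divided by IC50 against the parasite.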
Data set [3] can be described thus: Cytotoxicity against african green monkey Vero cells after 72 hrs by MTT assay. The format is cell-based. The note with it: chlorocebus sabaeus. The method in brief: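 VERO cells (1.5 × 10⁴) grown in DMEM with 10% FBS at 37 °C, 5% CO₂. Seeded and grown 24–48 h, then treated at >80% confluence with 6.25–100 µg/mL (DMSO ≤0.05%) for 72 h. MTT added for 4 h at 37 °C. Formazan dissolved in acidified isopropanol and read at OD 540 nm. CC50 from triplicates.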
A general note: Tetrazolium dyes change colour on reduction, which living cells bring about.

In brackets after ≈: the same amount, converted by molar mass.

Turning to `COc1ccc(NC(=O)NCCNc2ccnc3cc(Cl)ccc23)cc1`, the half-maximal inhibitory concentration (IC50) (commonly the concentration that inhibits the measured activity by half) with Leishmania mexicana is > 50 µM; with Trypanosoma cruzi, > 50 µM; with Entamoeba histolytica it was 10.7 µM; in data set [1], 8 mg/L (≈ 21.6 µM); in the data set with Trichomonas vaginalis, 21.7 µM; in the data set with Giardia intestinalis it was 0.595 µM.

`O=C(NCCNc1ccnc2cc(Cl)ccc12)NC1CCCCC1`: the concentration for half-maximal inhibition (IC50) in the data set with Leishmania mexicana is > 50 µM; with Trypanosoma cruzi it was > 50 µM; in the data set on Entamoeba histolytica, 6.93 µM; in data set [1], 8 mg/L (≈ 23.1 µM); in the data set with Trichomonas vaginalis, 66.7 µM; with Giardia intestinalis it was 1.65 µM.

As for `O=C(NCCNc1ccnc2cc(Cl)ccc12)Nc1ccccc1`, the IC50 in the data set on Leishmania mexicana is > 50 µM; in the data set on Trypanosoma cruzi, > 50 µM; in the data set on Entamoeba histolytica, 5.37 µM; in data set [1] it was 8 mg/L (≈ 23.5 µM); with Trichomonas vaginalis it was 46 µM; in the data set on Giardia intestinalis it was 1.17 µM.

On to `O=C(NCCNc1ccnc2cc(Cl)ccc12)Nc1ccc(Cl)cc1`, for which the IC50 with Leishmania mexicana was determined as 50 µM; in the data set on Trypanosoma cruzi, 50 µM; in the data set on Entamoeba histolytica, 6.87 µM; in data set [1], 4 mg/L (≈ 10.7 µM); in the data set with Trichomonas vaginalis, 9.59 µM; in the data set on Giardia intestinalis, 0.267 µM.

As to `O=C(NCCNc1ccnc2cc(Cl)ccc12)Nc1ccc(F)cc1`, the IC50 is > 50 µM with Leishmania mexicana; > 50 µM with Trypanosoma cruzi; 17.7 µM with Entamoeba histolytica; 8 mg/L (≈ 22.3 µM) in data set [1]; 23.2 µM in the data set on Trichomonas vaginalis; 0.927 µM with Giardia intestinalis.

As to `CCOc1ccc(NC(=O)NCCNc2ccnc3cc(Cl)ccc23)cc1`, the IC50 in the data set on Leishmania mexicana is 50 µM; with Trypanosoma cruzi it was 50 µM; with Entamoeba histolytica, 5.93 µM; in data set [1], 8 mg/L (≈ 20.8 µM); with Trichomonas vaginalis, 30.1 µM; with Giardia intestinalis it was 0.339 µM.

With `CCCCOc1ccc(NC(=O)NCCNc2ccnc3cc(Cl)ccc23)cc1`, the IC50 in the data set on Leishmania mexicana is 9.9 µM; in the data set with Trypanosoma cruzi it was 50 µM; in the data set on Entamoeba histolytica, 3.64 µM; in data set [1], 2 mg/L (≈ 4.84 µM); with Trichomonas vaginalis it was 8.44 µM; in the data set with Giardia intestinalis it was 0.008 µM. In addition, in data set [2], the “Ratio CC50/IC50” value is reported as 625. Further, half-maximal cytotoxicity in data set [3] (CC50 at 72 h) was put at 5 µM.

`O=C(NCCNc1ccnc2cc(Cl)ccc12)Nc1ccc([N+](=O)[O-])cc1`: the IC50 was determined as 50 µM with Leishmania mexicana; 50 µM with Trypanosoma cruzi; 10.6 µM with Entamoeba histolytica; 8 mg/L (≈ 20.7 µM) in data set [1]; 12 µM in the data set with Trichomonas vaginalis; 1.75 µM in the data set on Giardia intestinalis.

As to `NCCNc1ccnc2cc(Cl)ccc12`, the IC50 is > 50 µM in the data set on Leishmania mexicana; > 50 µM in the data set with Trypanosoma cruzi; 14.6 µM with Entamoeba histolytica; 8 mg/L (≈ 36.1 µM) in data set [1]; 23 µM in the data set with Trichomonas vaginalis; 1.25 µM in the data set with Giardia intestinalis.

`O=C(Cn1ccnc1[N+](=O)[O-])NCc1ccccc1` [BENZNIDAZOLE] returned an IC50 in the data set with Trypanosoma cruzi of 34.4 µM.

For `CCN(CC)CCCC(C)Nc1ccnc2cc(Cl)ccc12` (stereo unspecified) [CHLOROQUINE], the concentration for half-maximal inhibition (IC50) was > 50 µM in the data set on Leishmania mexicana; > 50 µM in the data set with Trypanosoma cruzi; 9.58 µM with Entamoeba histolytica; > 8 mg/L in data set [1]; 30 µM with Trichomonas vaginalis; 0.401 µM in the data set on Giardia intestinalis.

With `CC[C@@H](CO)NCCN[C@@H](CC)CO` [ETHAMBUTOL], in data set [1], the IC50 was 4 mg/L (≈ 19.6 µM).

`N=C(N)c1ccc(OCCCCCOc2ccc(C(=N)N)cc2)cc1` [PENTAMIDINE] returned an IC50 in the data set with Leishmania mexicana of 13.3 µM.

Compound `CC(C)CCOc1ccc(NC(=S)Nc2ccc(OCCC(C)C)cc2)cc1` [TIOCARLIDE] registered an IC50 in data set [1] of 4 mg/L (≈ 9.99 µM).

These data come from ChEMBL document CHEMBL1221297, “Design, synthesis, and in vitro antiprotozoal, antimycobacterial activities of N-{2-[(7-chloroquinolin-4-yl)amino]ethyl}ureas” (Bioorg Med Chem, 2010).
